Laboratory results: ChEMBL document CHEMBL1153229, “The first synthetic agonists of FFA2: Discovery and SAR of phenylacetamides as allosteric modulators” (Bioorg Med Chem Lett, 2010)
Activity calls are given as the source filed them. The rule behind the calls is not given here.

Tests used:
[1] = Volume of distribution at steady state in Sprague-Dawley rat at 0.5 mg/kg, iv; assay type: ADME, organism-based; parameters: dose 0.5 mg/kg, route intravenous; settings: in vivo, read-out: Vdss
How it was run: (§1)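 Male Sprague-Dawley rats dosed 0.5 mg/kg iv.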

[2] = Cmax in mouse at 5 mg/kg, po; assay type: ADME, organism-based; parameters: dose 5 mg/kg, route oral; settings: in vivo
[3] = target: T1, Free fatty acid receptor 3 (Homo sapiens) (UniProt O14843); experiment: Agonist activity at FFA3 receptor up to 30 uM; assay type: functional
T1 sequence (whole entry): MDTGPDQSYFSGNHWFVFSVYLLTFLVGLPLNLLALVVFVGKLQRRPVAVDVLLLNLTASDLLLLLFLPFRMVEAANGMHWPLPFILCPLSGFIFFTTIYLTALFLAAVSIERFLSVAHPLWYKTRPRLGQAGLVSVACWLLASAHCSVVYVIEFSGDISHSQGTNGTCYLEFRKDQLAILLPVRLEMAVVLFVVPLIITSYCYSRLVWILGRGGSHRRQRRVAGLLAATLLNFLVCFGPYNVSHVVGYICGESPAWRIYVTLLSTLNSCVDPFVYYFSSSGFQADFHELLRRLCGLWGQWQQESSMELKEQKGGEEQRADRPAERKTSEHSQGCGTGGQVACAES

[4] = target: Hydroxycarboxylic acid receptor 2 (Homo sapiens) (UniProt Q8TDS4); experiment: Agonist activity at GPR109A up to 30 uM; assay type: functional
Sequence of Hydroxycarboxylic acid receptor 2 (Homo sapiens) (Q8TDS4 whole entry): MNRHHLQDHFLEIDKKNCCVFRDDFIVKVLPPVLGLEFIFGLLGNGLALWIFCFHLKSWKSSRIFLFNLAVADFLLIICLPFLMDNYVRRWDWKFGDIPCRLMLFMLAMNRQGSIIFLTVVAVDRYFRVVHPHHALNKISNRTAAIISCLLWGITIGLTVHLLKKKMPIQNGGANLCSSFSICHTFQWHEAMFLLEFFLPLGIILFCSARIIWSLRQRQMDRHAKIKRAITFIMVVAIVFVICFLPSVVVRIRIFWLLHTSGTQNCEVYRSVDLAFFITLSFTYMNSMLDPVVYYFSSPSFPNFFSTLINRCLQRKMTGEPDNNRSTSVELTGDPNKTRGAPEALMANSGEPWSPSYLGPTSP

[5] = Mean residence time in mouse at 5 mg/kg, po; assay type: ADME, organism-based; parameters: dose 5 mg/kg, route oral; settings: in vivo
[6] = Mean residence time in Sprague-Dawley rat at 0.5 mg/kg, iv; assay type: ADME, organism-based; parameters: dose 0.5 mg/kg, route intravenous; settings: in vivo; how it was run: as §1
Mus musculus = experiment: Reduction in plasma free fatty acid level in overnight fasted FFA2 knockout C57BL/6 mouse at 20 mg/kg, ip after 15 mins; assay type: functional, organism-based; parameters: dose 20 mg/kg
How it was run: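 Male-unspecified C57BL6 mice, wild type or FFA2 knockout, fasted overnight. Given compound or vehicle (10% dimethyl acetamide, 10% ethanol, 30% propylene glycol, 50% saline) ip at 10 ml/kg. Tail blood sampled before and 15 minutes after injection. Plasma FFA measured by enzymatic kit. Ten animals per group; t test.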

Rattus norvegicus = experiment: Clearance in Sprague-Dawley rat at 0.5 mg/kg, iv; assay type: ADME, organism-based; parameters: dose 0.5 mg/kg, route intravenous; settings: in vivo; how it was run: as §1
[7] = target: Free fatty acid receptor 1 (Homo sapiens) (UniProt O14842); experiment: Agonist activity at FFA1 receptor up to 30 uM; assay type: functional
Sequence of Free fatty acid receptor 1 (Homo sapiens) (O14842 whole entry): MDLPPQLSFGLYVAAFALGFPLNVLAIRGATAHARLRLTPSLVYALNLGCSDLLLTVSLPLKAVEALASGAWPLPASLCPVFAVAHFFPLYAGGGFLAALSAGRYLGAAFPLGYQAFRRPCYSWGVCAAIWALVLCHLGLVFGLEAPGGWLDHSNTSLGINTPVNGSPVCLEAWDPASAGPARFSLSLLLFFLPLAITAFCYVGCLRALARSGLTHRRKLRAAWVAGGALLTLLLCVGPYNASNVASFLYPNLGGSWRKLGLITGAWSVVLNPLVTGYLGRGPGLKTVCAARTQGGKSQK

Vd [1]: 9.8 L/kg
Cmax [2]: 83 ng/mL
Activity [3]: inactive
Activity [4]: inactive
MRT [5]: 0.93 h
MRT [6]: 3.8 h
CL (Rattus norvegicus): 43.3 mL/min/kg
Activity [7]: inactive
SMILES: CC(C)[C@H](C(=O)Nc1ncc(F)s1)c1ccc(Cl)cc1
Activity (Mus musculus): Active
